Compound activity (PubChem BioAssay)
FN deposition inh = fibronectin deposition inhibition. actives 0.086% (n = 350,000). inhibition, % at 12.6 µM. AH1F fibroblasts, Alexa488-fibronectin deposition fluorescence, overnight. AID 743247;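 active means mean inhibition across replicates of 30% or more, regardless of how many single replicates reach that level; inconclusive means mean under 30% yet at least half of replicates reach 30%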;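 further: positive control wells lacked labelled fibronectin entirely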
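material = AH1F fibroblast monolayer depositing Alexa488-labelled fibronectin into matrix | amount = 10000 AH1F cells/well | buffer or medium = DMEM plus 2% serum, read in PBS | incubation = 1 h cell adhesion before compound, then overnight fibronectin incubation | detection = fluorescence at 485 nm excitation, 525 nm emission | evaluation = percent inhibition as loss of matrix-bound fibronectin fluorescence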
RAD52 inh = blocks human RAD52 DNA annealing; inhibition, % at 18.7 µM; actives 0.46% (n = 360,000); AID 651710; recombinant RAD52 DNA annealing, FRET fluorescence;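 active means every replicate showing at least 50% inhibition; inconclusive means mean inhibition at least 50% but not in every replicate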
MLL AF4-AF9 inh = blocks AF4 peptide binding to human AF9; AlphaScreen, biotin-AF4 peptide binding to FLAG-AF9; actives 0.47% (n = 350,000); inhibition, % at 10 µM; P42568;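 active means every replicate reaching a set inhibition limit, whatever the replicate mean, cut at about 25% in these data; inconclusive means mean inhibition reaches that limit but some replicates miss it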;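 further: 0% = plate neutral control median and 100% = total signal loss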
Glyco luc inh = N-linked glycosylation inhibition; D54 ERlucT glycosylation luciferase reporter, 24 h; percent of 100 nM tunicamycin response; reporter increase, % at 12.5 µM; actives 0.23% (n = 360,000); AID 588692;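 active means mean luciferase reporter signal, scaled so untreated is 0 and the glycosylation-blocking control 100, at or above a set limit in every replicate; inconclusive means mean reaches the limit but not every replicate does; inactive means mean below the limit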;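 further: luciferase carries N-glycosylation sites so blocking glycosylation raises the light; 0% = median of neutral control wells and 100% = median of 100 nM tunicamycin wells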
RAD54 inh = blocks human RAD54 Holliday junction branch migration; Q92698; FAM/BHQ fluorescence; inhibition, % at 10.4 µM; actives 0.14% (n = 360,000);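 active means mean normalized replicate activity at least 40 and at least half of replicates scoring 40 or more; inconclusive means only one of the two criteria met; inactive means mean below 40 and under half of replicates reaching 40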;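 further: 0% = median of neutral control wells and 100% = median of positive control wells; inhibitors cause a drop in the FAM fluorescence signal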
Target sequence (Q92698 whole entry, looked up): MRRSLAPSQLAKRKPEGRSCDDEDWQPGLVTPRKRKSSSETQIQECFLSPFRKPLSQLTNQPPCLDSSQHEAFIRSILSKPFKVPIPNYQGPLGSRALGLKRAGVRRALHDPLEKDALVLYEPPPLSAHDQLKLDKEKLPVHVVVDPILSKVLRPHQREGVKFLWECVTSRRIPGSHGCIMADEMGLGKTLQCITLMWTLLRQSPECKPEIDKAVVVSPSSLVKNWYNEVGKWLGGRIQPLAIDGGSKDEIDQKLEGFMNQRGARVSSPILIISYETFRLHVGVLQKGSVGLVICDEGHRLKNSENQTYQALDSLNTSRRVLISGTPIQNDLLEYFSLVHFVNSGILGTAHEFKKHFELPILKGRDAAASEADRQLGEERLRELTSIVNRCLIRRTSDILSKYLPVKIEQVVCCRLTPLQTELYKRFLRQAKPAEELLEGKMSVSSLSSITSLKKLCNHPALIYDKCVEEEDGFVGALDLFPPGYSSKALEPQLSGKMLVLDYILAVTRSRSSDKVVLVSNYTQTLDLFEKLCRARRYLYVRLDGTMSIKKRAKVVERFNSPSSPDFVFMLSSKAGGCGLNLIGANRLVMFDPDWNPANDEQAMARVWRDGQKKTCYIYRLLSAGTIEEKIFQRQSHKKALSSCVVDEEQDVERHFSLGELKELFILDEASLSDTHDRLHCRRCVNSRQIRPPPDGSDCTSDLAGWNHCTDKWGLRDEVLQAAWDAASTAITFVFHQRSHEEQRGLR
NSD2 inh = inhibitors of human histone methyltransferase NSD2; actives 0.54% (n = 310,000); inhibition, % at 12.5 µM; NSD2 peptide methylation, AlphaScreen, 120 min; O96028; in the data active means inhibition above about 50%
DNA binding = DNA binding artifact in Rad54 counter-screen | shares compounds with RAD54 inh | Acridine orange-DNA displacement, fluorescence polarization, 20 min | AC50, µM (highest dose often 35 µM), without a hit: at the highest dose activity change, negative = DNA binding | actives 8% (n = 460);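 active means signal drop giving an AC50 within twice the top valid tested concentration of each sample, actives reach about 35 µM in these data; inactive means activity opposite to expected, plus the rest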;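 further: polarization loss reports compound binding to salmon sperm DNA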
Alpha interfer = AlphaScreen signal interference counter-screen hit. shares compounds with MLL AF4-AF9 inh. signal luminescence. AC50, µM (titrated, usually from 12 µM), inactives show at the highest dose activity change, negative = inhibition. actives 45% (n = 530); cut-off not given, nearly all actives have AC50 up to about 14 µM
RAD52 DNA ctr = binds DNA, flagging false RAD52 inhibitor hits. actives 8% (n = 1,000). shares compounds with RAD52 inh. Salmon sperm DNA/acridine orange FP displacement, DNA binding. AC50, µM;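 active means fitted half-maximal concentration for signal loss at or below twice the highest dose tested, in every separate run, actives reach about 64 µM in these data; inconclusive means runs disagree, or flat partial signal loss, or poor fit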
Alpha artifact = interferes with AlphaScreen signal, flagging NSD2 false positives. shares compounds with NSD2 inh. AlphaScreen artifact counterscreen, preloaded methylated H4 peptide. AC35, µM (top dose mostly 10 µM), inactives show top-dose activity change, negative = signal loss. actives 9.4% (n = 1,500). AID 1053174; call rule not given here
An asterisk follows results filed as active; i = inactive; ? = inconclusive; . = not tested or not shown. Compounds with a hit are over-represented: about 1.2% of the library has one in this group of screens.

SMILES	FN deposition inh	RAD52 inh	MLL AF4-AF9 inh	Glyco luc inh	RAD54 inh	NSD2 inh	DNA binding	RAD52 DNA ctr	others
c1cc(OCCCN2CCCCC2)ccc1CN1CCCCC1	-3	21	-9	-5	0	3	.	i
CCCCN(CC)CCNC(=O)c1cc2c(-c3ccc(Cl)cc3)nn(C)c2s1	-5	50*	11	18	82*	11	-12%	i
O=S(=O)(c1ccc(Cl)cc1)N1CCN(Cc2ccc(O)c3ncccc23)CC1	10	-6	75*	-11	.	2	.	.	Alpha interfer=-33%
Cc1ccc(S(=O)(=O)N(C)C[C@H]2Oc3ccc(NC(=O)NC4CCCCC4)cc3CC(=O)N([C@@H](C)CO)C[C@H]2C)cc1	.	26	1	.	-6	.	.	.
COc1ccc(N(C)S(=O)(=O)c2ccc(C)cc2)c([N+](=O)[O-])c1	-1	-6	3	1	.	0	.	.
CCC[C@@H](CN1CCC[C@H]1CN1C(N)=NC[C@@H]1Cc1ccccc1)N1C[C@@H](Cc2ccccc2)N(CCc2ccc(Cl)c(Cl)c2)C1=N	0	56*	30*	2	19	.	.	.	Alpha interfer=-9%
CC(=O)Nc1cc(-c2ccc(N3CCN(C)CC3)cc2)cn2c(-c3ccc(S(C)(=O)=O)cc3)cnc12	7	73*	13	-4	104*	1	-5%	i
CC(=O)NC(=S)Nc1ccc(NC(=S)NC(=O)/C=C/c2ccco2)cc1	-4	-11	0	-1	.	1	.	.
COc1cccc(-c2cc(NC=O)c3ncc(-c4cccc(C(=O)NCCN(C)C)c4)n3c2)c1	13	94*	?	-8	81*	6	8%	i
Cc1cc(C)c2c(c1)c1nnc(SCCN3CCCCC3)nc1n2C	0	86*	-3	0	73*	2	7%	i
C[C@@H]1CN([C@H](C)CO)C(=O)c2cc(NC(=O)NC3CCCCC3)ccc2O[C@@H](C)CCCCO[C@@H]1CN(C)Cc1ccc(C(=O)O)cc1	.	16	-2	.	-13	.	.	.
C[C@H](CO)N1C[C@H](C)[C@@H](CN(C)C(=O)Nc2ccc(F)cc2)Oc2ccc(NS(=O)(=O)c3cccs3)cc2C1=O	3	-18	-2	.	-2	.	.	.
C[C@@H]1CN([C@H](C)CO)S(=O)(=O)c2ccc(C#C[C@@H](C)O)cc2O[C@H]1CN(C)C(=O)C1CC1	-6	-3	-3	.	-9	.	.	.
O=C(C1CCCCC1)N1C[C@H]2[C@@H](c3ccccc31)[C@H](CO)N2C(=O)c1ccccc1	13	4	0	.	-3	.	.	.
CNC(=S)N1N=C(c2ccc(Br)cc2)CC1c1ccc(N(C)C)cc1 (centres undefined)	-1	-97	27*	-2	.	-9	.	.	Alpha interfer=-30%
COc1cc(NCCCNC(C)C)c2nccc(C)c2c1	-6	60*	10	-2	83*	107*	-5%	.	Alpha artifact=-4%
CCN1CCc2c(sc(NC(=O)c3ccc(C(=O)c4ccccc4)cc3)c2C(N)=O)C1	-1	-41	2	-8	?	3	9%	.
COc1ccc(Nc2nc(NCC3CCCO3)c3ccccc3n2)c(OC)c1 (centres undefined)	-2	54*	21	1	?	8	5%	i
CCCN(CCC)CCNC(=O)c1cc2c(-c3ccc(Cl)cc3)nn(C)c2s1	3	52*	10	12	61*	3	-3%	i
Cn1c(SCC(=O)N2c3ccccc3Sc3ccc(Cl)cc32)nnc1-c1ccco1	.	-6	?	-4	10	33	.	.	Alpha interfer=-2%
C[C@@H]1CN([C@@H](C)CO)C(=O)c2cc(NC(=O)CCCN(C)C)ccc2O[C@H]1CN(C)Cc1ccc(Oc2ccccc2)cc1	.	3	18	.	8	.	.	.
NCC[C@H]1CC[C@H](NC(=O)c2ccccc2F)[C@H](CO)O1	9	.	.	.	.	.	.	.
CCOc1cc2[nH]c(=S)n(Cc3ccc(C(=O)NCCCN(CC)CC)cc3)c(=O)c2cc1OCC	3	67*	9	-3	51*	26	-13%	i
CCN1CCN(c2ccc(NC(=O)c3cc4ccccc4cc3OC)cc2C)CC1	1	83*	19	-7	54*	8	-2%	i
CC1Cc2ccccc2N1C(=O)c1ccc(N2CCCC2)c([N+](=O)[O-])c1 (centres undefined)	-10	1	23	2	-1	11	.	.	Alpha interfer=-21%
SMILES	FN deposition inh	RAD52 inh	MLL AF4-AF9 inh	Glyco luc inh	RAD54 inh	NSD2 inh	DNA binding	RAD52 DNA ctr	others
COc1ccc(C(=O)c2ccc(OC)c(OC)c2)cc1OC	-10	.	.	0	.	20	.	.
C[C@H](CO)N1C[C@H](C)[C@@H](CN(C)C(=O)c2ccc(F)cc2)OCc2ccccc2-c2c(n(C)c3ccccc23)C1=O	-2	.	.	.	.	.	.	.
CN=c1scc(-c2ccccc2F)n1/N=C(\C)c1cccnc1	4	-13	37*	-8	.	28	.	.	Alpha interfer=-31%
N=c1c(C(=O)NCCN2CCOCC2)cc2c(=O)n3ccccc3nc2n1CCCN1CCOCC1	12	77*	0	2	57*	0	7%	i
Cn1ccc2c(N3CCCCC3)cc3c(c21)C1CCC3C1 (centres undefined)	0	-3	52*	0	1	.	.	.	Alpha interfer=-16%
CC(C)CC[n+]1ccn(-c2nc3ccccc3nc2[N-]S(=O)(=O)c2ccccc2)c1	.	.	.	-4	-4	3	.	.
Cc1ccc2nc(Cl)c3cc(C(=O)NCCCN4CCCC4)sc3c2c1	3	79*	9	2	79*	.	-20%	48µM*
CCCCNC(=O)N1CCc2[nH]c3ccccc3c2C1	11	-19	-1	-2	-3	0	.	.
CCNC1CCC(Nc2ccnc3cc(Cl)ccc23)CC1 (centres undefined)	7	13	-10	3	55*	89*	-2%	.	Alpha artifact=-5%
COc1cccc2c1-c1c(O)cccc1C2=O	4	-29	1	2	?	-3	-19%	.
CN(C)CCNC(=O)c1cccc(-c2cnc3c(NC=O)cc(-c4ccc(S(C)(=O)=O)cc4)cn23)c1	4	96*	9	2	65*	3	-17%	i
Cn1cc(C(=O)N/N=C/c2c(O)ccc3ccccc23)ccc1=O	16	-13	24	-8	.	-1	.	.	Alpha interfer=-11%
CN(C)CCNc1ncnc2c1sc1nc(N3CCCC3)c3c(c12)CC(C)(C)OC3	7	88*	11	-11	97*	13	-1%	i
COc1cc(C)c2sc3ccccc3c(=O)c2c1NCCN(C)C	5	94*	45*	21	93*	161*	9.3µM*	18µM*	Alpha artifact=3.2µM*
